Test results taken from ChEMBL document CHEMBL1629517, “Molecular properties prediction, synthesis and antimicrobial activity of some newer oxadiazole derivatives” (2010).
≈ marks a conversion by molar mass, not a printed value.

Tests used:
Staphylococcus aureus [1] = experiment: Antibacterial activity against Staphylococcus aureus ATCC 25923 at 100 ug/ml after 24 hrs by disc-diffusion method; type: functional; settings: ATCC 25923, 24 h, read-out: IZ
Staphylococcus aureus [2] = experiment: Antibacterial activity against Staphylococcus aureus ATCC 25923 at 200 ug/ml after 24 hrs by disc-diffusion method; type: functional; settings: ATCC 25923, 24 h, read-out: IZ
Bacillus subtilis [3] = experiment: Antibacterial activity against Bacillus subtilis ATCC 6633 at 100 ug/ml after 24 hrs by disc-diffusion method; type: functional; settings: ATCC 6633, 24 h, read-out: IZ
Bacillus subtilis [4] = experiment: Antibacterial activity against Bacillus subtilis ATCC 6633 at 200 ug/ml after 24 hrs by disc-diffusion method; type: functional; settings: ATCC 6633, 24 h, read-out: IZ
Escherichia coli [5] = experiment: Antibacterial activity against Escherichia coli ATCC 25922 at 100 ug/ml after 24 hrs by disc-diffusion method; type: functional; settings: ATCC 25922, 24 h, read-out: IZ
Escherichia coli [6] = experiment: Antibacterial activity against Escherichia coli ATCC 25922 at 200 ug/ml after 24 hrs by disc-diffusion method; type: functional; settings: ATCC 25922, 24 h, read-out: IZ
Pseudomonas aeruginosa [7] = experiment: Antibacterial activity against Pseudomonas aeruginosa ATCC 27853 at 100 ug/ml after 24 hrs by disc-diffusion method; type: functional; settings: ATCC 27853, 24 h, read-out: IZ
Pseudomonas aeruginosa [8] = experiment: Antibacterial activity against Pseudomonas aeruginosa ATCC 27853 at 200 ug/ml after 24 hrs by disc-diffusion method; type: functional; settings: ATCC 27853, 24 h, read-out: IZ
Staphylococcus aureus [9] = experiment: Antibacterial activity against Staphylococcus aureus ATCC 25923 after 24 hrs by broth dilution technique; type: functional; settings: ATCC 25923, 24 h
In short: (§1)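 MIC by broth dilution: nutrient broth containing logarithmic two-fold serial dilutions of compound was inoculated with about 5 × 10⁵ c.f.u. of actively dividing bacteria.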

Bacillus subtilis [10] = experiment: Antibacterial activity against Bacillus subtilis ATCC 6633 after 24 hrs by broth dilution technique; type: functional; settings: ATCC 6633, 24 h; in short: as §1
Escherichia coli [11] = experiment: Antibacterial activity against Escherichia coli ATCC 25922 after 24 hrs by broth dilution technique; type: functional; settings: ATCC 25922, 24 h; in short: as §1
Pseudomonas aeruginosa [12] = experiment: Antibacterial activity against Pseudomonas aeruginosa ATCC 27853 after 24 hrs by broth dilution technique; type: functional; settings: ATCC 27853, 24 h; in short: as §1
Staphylococcus aureus [13] = experiment: Antibacterial activity against Staphylococcus aureus ATCC 25923 after 18 to 24 hrs; type: functional
Bacillus subtilis [14] = experiment: Antibacterial activity against Bacillus subtilis ATCC 6633 after 18 to 24 hrs; type: functional
Escherichia coli [15] = experiment: Antibacterial activity against Escherichia coli ATCC 25922 after 18 to 24 hrs; type: functional
Pseudomonas aeruginosa [16] = experiment: Antibacterial activity against Pseudomonas aeruginosa ATCC 27853 after 18 to 24 hrs; type: functional
Aspergillus niger [17] = experiment: Antifungal activity against Aspergillus niger at 200 ug/ml after 48 hrs by agar diffusion method; type: functional; settings: read-out: IZ
In short: (§2)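 Agar well diffusion on Sabouraud agar (peptone 1 g, D-glucose 4 g, agar 2 g per 100 ml water, pH 5.7). Plates were lawned with a saline suspension of spores, excess was decanted, and plates were dried 1 h at 37 °C. Compounds in DMSO went into punched wells, and inhibition zones were measured against controls, with voriconazole as standard.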

Candida albicans [18] = experiment: Antifungal activity against Candida albicans at 100 ug/ml after 48 hrs by agar diffusion method; type: functional; settings: read-out: IZ; in short: as §2
Candida albicans [19] = experiment: Antifungal activity against Candida albicans at 200 ug/ml after 48 hrs by agar diffusion method; type: functional; settings: read-out: IZ; in short: as §2
Aspergillus niger [20] = experiment: Antifungal activity against Aspergillus niger after 48 hrs; type: functional
Candida albicans [21] = experiment: Antifungal activity against Candida albicans after 48 hrs; type: functional
Aspergillus niger [22] = experiment: Antifungal activity against Aspergillus niger at 100 ug/ml after 3 to 4 days by agar diffusion method; settings: read-out: IZ

Row | SMILES | zone of inhibition at 100 µg/mL (Staphylococcus aureus [1]) [mm] | zone of inhibition at 200 µg/mL (Staphylococcus aureus [2]) [mm] | zone of inhibition at 100 µg/mL (Bacillus subtilis [3]) [mm] | zone of inhibition at 200 µg/mL (Bacillus subtilis [4]) [mm] | zone of inhibition at 100 µg/mL (Escherichia coli [5]) [mm] | zone of inhibition at 200 µg/mL (Escherichia coli [6]) [mm] | zone of inhibition at 100 µg/mL (Pseudomonas aeruginosa [7]) [mm] | zone of inhibition at 200 µg/mL (Pseudomonas aeruginosa [8]) [mm] | MIC (Staphylococcus aureus [9]) [µg/mL] | MIC (Bacillus subtilis [10]) [µg/mL] | MIC (Escherichia coli [11]) [µg/mL] | MIC (Pseudomonas aeruginosa [12]) [µg/mL] | MBC (Staphylococcus aureus [13]) [µg/mL] | MBC (Bacillus subtilis [14]) [µg/mL] | MBC (Escherichia coli [15]) [µg/mL] | MBC (Pseudomonas aeruginosa [16]) [µg/mL] | zone of inhibition at 200 µg/mL (Aspergillus niger [17]) [mm] | zone of inhibition at 100 µg/mL (Candida albicans [18]) [mm] | zone of inhibition at 200 µg/mL (Candida albicans [19]) [mm] | MFC (Aspergillus niger [20]) [µg/mL] | other results
1 | COc1ccc(C(=O)/C=C/c2ccc(OCc3nnc(-c4ccccc4O)o3)c(OC)c2)cc1 | 21 | 23 | 18 | 20 | 25 | 26 | 30 | 32 | 6 (≈ 13.1 µM) | 6 (≈ 13.1 µM) | 6 (≈ 13.1 µM) | 12.5 (≈ 27.3 µM) | 6 (≈ 13.1 µM) | 12.5 (≈ 27.3 µM) | 12.5 (≈ 27.3 µM) | 25 (≈ 54.5 µM) | 26 | 19 | 21 | 12.5 (≈ 27.3 µM) | MIC (Aspergillus niger [20]): 6 µg/mL (≈ 13.1 µM); MFC (Candida albicans [21]): 12.5 µg/mL (≈ 27.3 µM); MIC (Candida albicans [21]): 6 µg/mL (≈ 13.1 µM); zone of inhibition at 100 µg/mL (Aspergillus niger [22]): 25 mm
2 | COc1cc(/C=C/C(=O)c2ccc(O)cc2)ccc1OCc1nnc(-c2ccccc2O)o1 | 19 | 20 | 16 | 18 | 23 | 24 | 27 | 28 | 6 (≈ 13.5 µM) | 6 (≈ 13.5 µM) | 12.5 (≈ 28.1 µM) | 6 (≈ 13.5 µM) | 12.5 (≈ 28.1 µM) | 12.5 (≈ 28.1 µM) | 25 (≈ 56.3 µM) | 12.5 (≈ 28.1 µM) | 29 | 21 | 24 | 12.5 (≈ 28.1 µM) | MIC (Aspergillus niger [20]): 6 µg/mL (≈ 13.5 µM); MFC (Candida albicans [21]): 12.5 µg/mL (≈ 28.1 µM); MIC (Candida albicans [21]): 6 µg/mL (≈ 13.5 µM); zone of inhibition at 100 µg/mL (Aspergillus niger [22]): 27 mm
3 | COc1ccc(C(=O)/C=C/c2ccc(OCc3nnc(COc4ccccc4)o3)c(OC)c2)cc1 | 17 | 19 | 13 | 16 | 21 | 22 | 26 | 28 | 12.5 (≈ 26.5 µM) | 12.5 (≈ 26.5 µM) | 25 (≈ 52.9 µM) | 25 (≈ 52.9 µM) | 25 (≈ 52.9 µM) | 12.5 (≈ 26.5 µM) | 12.5 (≈ 26.5 µM) | 12.5 (≈ 26.5 µM) | 19 | 11 | 14 | 12.5 (≈ 26.5 µM) | MIC (Aspergillus niger [20]): 6 µg/mL (≈ 12.7 µM); MFC (Candida albicans [21]): 25 µg/mL (≈ 52.9 µM); MIC (Candida albicans [21]): 12.5 µg/mL (≈ 26.5 µM); zone of inhibition at 100 µg/mL (Aspergillus niger [22]): 16 mm
4 | COc1cc(/C=C/C(=O)c2ccccc2)ccc1OCc1nnc(-c2ccc(Cl)cc2)o1 | 12 | 14 | 9 | 11 | 16 | 18 | 19 | 22 | 12.5 (≈ 28 µM) | 6 (≈ 13.4 µM) | 12.5 (≈ 28 µM) | 25 (≈ 55.9 µM) | 25 (≈ 55.9 µM) | 12.5 (≈ 28 µM) | 25 (≈ 55.9 µM) | 50 (≈ 112 µM) | 20 | 12 | 15 | 25 (≈ 55.9 µM) | MIC (Aspergillus niger [20]): 12.5 µg/mL (≈ 28 µM); MFC (Candida albicans [21]): 50 µg/mL (≈ 112 µM); MIC (Candida albicans [21]): 25 µg/mL (≈ 55.9 µM); zone of inhibition at 100 µg/mL (Aspergillus niger [22]): 18 mm
5 | COc1cc(/C=C/C(=O)c2ccccc2)ccc1OCc1nnc(COc2ccccc2)o1 | 15 | 17 | 12 | 14 | 18 | 20 | 23 | 24 | 6 (≈ 13.6 µM) | 12.5 (≈ 28.3 µM) | 12.5 (≈ 28.3 µM) | 12.5 (≈ 28.3 µM) | 12.5 (≈ 28.3 µM) | 25 (≈ 56.5 µM) | 12.5 (≈ 28.3 µM) | 25 (≈ 56.5 µM) | 25 | 16 | 18 | 12.5 (≈ 28.3 µM) | MIC (Aspergillus niger [20]): 6 µg/mL (≈ 13.6 µM); MFC (Candida albicans [21]): 25 µg/mL (≈ 56.5 µM); MIC (Candida albicans [21]): 12.5 µg/mL (≈ 28.3 µM); zone of inhibition at 100 µg/mL (Aspergillus niger [22]): 22 mm
6 | COc1cc(/C=C/C(=O)c2ccccc2)ccc1OCc1nnc(-c2ccccc2O)o1 | 17 | 19 | 15 | 16 | 20 | 22 | 25 | 27 | 6 (≈ 14 µM) | 6 (≈ 14 µM) | 6 (≈ 14 µM) | 6 (≈ 14 µM) | 12.5 (≈ 29.2 µM) | 12.5 (≈ 29.2 µM) | 12.5 (≈ 29.2 µM) | 12.5 (≈ 29.2 µM) | 25 | 18 | 20 | 12.5 (≈ 29.2 µM) | MIC (Aspergillus niger [20]): 6 µg/mL (≈ 14 µM); MFC (Candida albicans [21]): 12.5 µg/mL (≈ 29.2 µM); MIC (Candida albicans [21]): 6 µg/mL (≈ 14 µM); zone of inhibition at 100 µg/mL (Aspergillus niger [22]): 22 mm
